Reference: ChEMBL document CHEMBL3045637, “Highly variable insect control efficacy of Tephrosia vogelii chemotypes” (2012)
In brackets after ≈: the same amount, converted by molar mass. Activity calls are given as the source filed them. The calls are words filed in the database; no cut-off is given here.

Tests used:
Callosobruchus maculatus [1] = assay: Insecticidal activity against adult Callosobruchus maculatus assessed mean survival fraction ratio at 500 ppm measured 72 hr post dose (reference value: 4.4 +/- 0.31 mean survival fraction); format: functional
Callosobruchus maculatus [2] = assay: Inhibition of F1 generation emergence in adult Callosobruchus maculatus grown on compound pre-treated cowpea seeds assessed as reduction in adult emergence at 10 to 500 ppm measured over 2 weeks from start of F1 emergence; format: functional, organism-based
How it was run: (§1)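 Compounds in acetone at 500, 100 and 10 ppm were coated onto cowpea seed by rotary evaporation (5 mL per 25 g) and air-dried 1 h. 5 g of treated seed went in a vial with 5 mated females, 2–3 days old, 5 replicates per treatment. Females were removed at 72 h and eggs counted. F1 emergence was counted from day 25 over two weeks. Means compared by ANOVA with SNK or LSD.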

Callosobruchus maculatus [3] = assay: Insecticidal activity against adult Callosobruchus maculatus assessed mean survival fraction ratio at 100 ppm measured 72 hr post dose (reference value: 4.4 +/- 0.31 mean survival fraction); format: functional
Callosobruchus maculatus [4] = assay: Insecticidal activity against adult Callosobruchus maculatus assessed mean survival fraction ratio at 10 ppm measured 72 hr post dose (reference value: 4.4 +/- 0.31 mean survival fraction); format: functional
Callosobruchus maculatus [5] = assay: Insecticidal activity against adult Callosobruchus maculatus assessed reduction mean survival fraction measured 72 hr post dose (reference value: 4.4 +/- 0.31 mean survival fraction); format: functional
Callosobruchus maculatus [6] = assay: Inhibition of oviposition in adult Callosobruchus maculatus grown on compound pre-treated cowpea seeds assessed as reduction in number of eggs at 10 to 500 ppm measured after 72 hr; format: functional, organism-based; how it was run: as §1

| SMILES | Ratio (Callosobruchus maculatus [1]) | inhibition (Callosobruchus maculatus [2]) | Ratio (Callosobruchus maculatus [3]) | Ratio (Callosobruchus maculatus [4]) | LC50 (Callosobruchus maculatus [5]) | inhibition (Callosobruchus maculatus [6]) |
| --- | --- | --- | --- | --- | --- | --- |
| COc1cc2c(cc1OC)[C@@H]1C(=O)c3ccc4c(c3O[C@@H]1CO2)C=CC(C)(C)O4 [DEGUELIN] | 0.9 | Active | 1.4 | 2.6 | < 10 µg/mL | Active |
| COc1cc2c(c3c1C(=O)C[C@@H](c1ccccc1)O3)C=CC(C)(C)O2 [OBOVATIN 5-METHYL ETHER] | 4.2 |  | 4.2 | 3.8 |  |  |
| C=C(C)[C@H]1Cc2c(ccc3c2O[C@@H]2COc4cc(OC)c(OC)cc4[C@@H]2C3=O)O1 [ROTENONE] | 0.4 | Active | 0.7 | 1 | < 10 µg/mL | Active |
| COc1cc2c(cc1OC)[C@]1(O)C(=O)c3ccc4c(c3O[C@@H]1CO2)C1C(O4)C1(C)C (some centres undefined) [SARCOLOBINE] | 0.6 |  | 1.4 | 2 | < 10 µg/mL |  |
| COc1cc2c(cc1OC)[C@]1(O)C(=O)c3ccc4c(c3O[C@@H]1CO2)C=CC(C)(C)O4 [TEPHROSIN] | 1.8 | Active | 2.3 | 2.9 | 200 µg/mL (≈ 487 µM) | Active |
| COc1cc2c(cc1OC)[C@@H]1C(=O)c3c(O)cc4c(c3O[C@@H]1CO2)C=CC(C)(C)O4 [TOXICAROL] | 2.2 |  | 2.2 | 2.2 | < 10 µg/mL |  |
